In ChEMBL document CHEMBL4130355, “Development of a series of novel 4-anlinoquinazoline derivatives possessing quinazoline skeleton: Design, synthesis, EGFR kinase inhibitory efficacy, and evaluation of anticancer activities in vitro” (Eur J Med Chem, 2017):
Activity calls are given as the source filed them. The rule behind the calls is not given here.

Assays:
HepG2 [1] = test: Cell cycle arrest in human HepG2 assessed as accumulation at S phase at 5 uM after 48 hrs by propidium iodide-staining based flow cytometry (reference value: 21.46%); format: functional
Procedure, shortened: (§1)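 HepG2 cells at 5.0 × 10^5/well were grown 24 h, then treated at 0, 2.5, 5.0 or 10.0 µM for 48 h alongside medium-only wells. Cells fixed in 70% ice-cold ethanol for ≥24 h, treated with RNase A at 37 °C for 30 min, then stained with propidium iodide for 30 min at 4 °C in the dark. DNA content read by flow cytometry. Average of at least three experiments.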

HepG2 [2] = test: Cell cycle arrest in human HepG2 assessed as accumulation at G0/G1 phase at 10 uM after 48 hrs by propidium iodide-staining based flow cytometry (reference value: 69.40%); format: functional; procedure, shortened: as §1
A549 [3] = test: Antiproliferative activity against human A549 cells after 48 hrs by MTT assay; format: functional, cell-based; conditions: A549, 48 h
Procedure, shortened: (§2)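 MTT read-out. Cells seeded at 2 × 10^3/well, attached 24 h at 37 °C in 5% CO2, then exposed to 0.1–100 µM for 24, 48 or 72 h. MTT for 4 h, formazan dissolved in 10% SDS/NH4Cl for 10 h, absorbance at 570 nm corrected at 650 nm. % inhibition computed against untreated and blank wells. IC50 is the mean of at least three independent experiments.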

HepG2 [4] = test: Antiproliferative activity against human HepG2 cells at 100 uM after 48 hrs by MTT assay realtive to control; format: functional
Procedure, shortened: (§3)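 MTT assay in triplicate wells. Cells (2 × 10^3/well) were attached 24 h, then treated at 0.1, 1, 10, 50 or 100 µM for 24, 48 or 72 h. MTT added for 4 h, SDS solubilisation, absorbance at 570/650 nm. Inhibition = 1 − (OD treated − blank)/(OD control − blank). Reported as mean ± SD of three independent experiments.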

HepG2 [5] = test: Induction of apoptosis in human HepG2 cells assessed as convoluted nuclei formation at 2.5 to 20 uM after 48 hrs by Hoechst 33342/propidium iodide double staining based laser scanning confocal microscopy; format: functional, cell-based
Procedure, shortened: (§4)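 HepG2 plated at 5.0 × 10^4 cells/well in DMEM with 10% FBS, 24 h at 37 °C, then treated 48 h (2.5–20 µM). After two ice-cold PBS washes, cells were stained with Hoechst 33342/PI mixed 1:1 for 30 min at 37 °C in the dark, washed three times, and imaged by laser scanning confocal microscopy at 200×.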

A549 [6] = test: Antiproliferative activity against human A549 cells at 100 uM after 72 hrs by MTT assay relative to control; format: functional; procedure, shortened: as §3
[7] = target: T1, Epidermal growth factor receptor (Homo sapiens, UniProt P00533); conditions: HEK293, at 0.0001 µM
T1 sequence (P00533 whole entry): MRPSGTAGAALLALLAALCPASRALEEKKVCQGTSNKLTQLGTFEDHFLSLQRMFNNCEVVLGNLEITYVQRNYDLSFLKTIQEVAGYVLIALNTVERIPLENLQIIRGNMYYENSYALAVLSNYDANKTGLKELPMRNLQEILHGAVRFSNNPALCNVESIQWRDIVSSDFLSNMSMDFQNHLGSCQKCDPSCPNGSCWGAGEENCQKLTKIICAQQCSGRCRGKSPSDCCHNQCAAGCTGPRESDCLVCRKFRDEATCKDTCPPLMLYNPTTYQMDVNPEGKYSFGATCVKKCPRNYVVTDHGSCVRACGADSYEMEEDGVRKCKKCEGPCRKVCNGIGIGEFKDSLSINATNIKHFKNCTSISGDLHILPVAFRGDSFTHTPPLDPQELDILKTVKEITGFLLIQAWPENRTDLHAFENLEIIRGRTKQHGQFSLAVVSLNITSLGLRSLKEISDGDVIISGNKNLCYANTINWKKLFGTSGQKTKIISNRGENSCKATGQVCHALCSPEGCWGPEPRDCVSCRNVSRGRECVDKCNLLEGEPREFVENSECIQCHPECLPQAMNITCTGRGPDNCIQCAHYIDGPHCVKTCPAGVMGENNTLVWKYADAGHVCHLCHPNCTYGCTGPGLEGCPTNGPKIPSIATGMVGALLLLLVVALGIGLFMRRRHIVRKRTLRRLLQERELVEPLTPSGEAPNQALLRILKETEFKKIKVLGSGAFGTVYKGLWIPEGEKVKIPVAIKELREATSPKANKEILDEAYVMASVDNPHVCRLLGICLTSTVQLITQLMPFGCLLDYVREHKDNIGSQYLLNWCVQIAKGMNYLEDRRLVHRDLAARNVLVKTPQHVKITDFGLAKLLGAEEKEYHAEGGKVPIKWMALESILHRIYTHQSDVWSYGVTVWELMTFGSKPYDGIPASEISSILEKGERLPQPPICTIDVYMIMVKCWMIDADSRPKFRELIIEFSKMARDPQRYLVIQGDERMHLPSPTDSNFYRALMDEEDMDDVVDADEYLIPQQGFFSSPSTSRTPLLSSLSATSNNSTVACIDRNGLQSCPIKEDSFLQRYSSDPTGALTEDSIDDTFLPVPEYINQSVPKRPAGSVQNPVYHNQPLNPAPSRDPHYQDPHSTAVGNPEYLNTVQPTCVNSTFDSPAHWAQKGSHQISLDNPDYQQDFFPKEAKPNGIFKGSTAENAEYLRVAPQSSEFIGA

HepG2 [8] = test: Cytotoxicity against human HepG2 cells at 2.5 uM after 48 hrs by LDH release assay (reference value: 100%); format: functional
Procedure, shortened: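 LDH release. HepG2 cells at 1.0 × 10^5/well were incubated 24 h at 37 °C, then treated at 2.5–40 µM for 48 h. Cells lysed with 2% lysate for 1 h gave the full-release (100%) reference; medium-only cells were the low control. LDH in the supernatant was measured per kit. Triplicates, three independent repeats.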

A549 [9] = test: Antiproliferative activity against human A549 cells at 100 uM after 24 hrs by MTT assay relative to control; format: functional; procedure, shortened: as §3
HepG2 [10] = test: Induction of apoptosis in human HepG2 cells assessed as intracellular free Ca2+ levels after 48 hrs by FL1 channel/FACS analysis; format: functional, cell-based
Procedure, shortened: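 HepG2 seeded at 5.0 × 10^5 cells/mL, 24 h at 37 °C in 5% CO2, then treated 48 h (2.5–20 µM). Harvested cells were washed in ice-cold PBS and loaded with 4 µM Fluo-3/AM for 30 min. After trypsinizing, they were washed twice and resuspended in HEPES, and fluorescence was measured in the FL-1 channel by flow cytometry. Values are averages of at least three independent experiments.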

HepG2 [11] = test: Induction of apoptosis in human HepG2 cells assessed as caspase-3 activity at 5 uM after 48 hrs by colorimetric assay relative to control; format: functional
Procedure, shortened: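 After 48 h treatment, HepG2 were rinsed in ice-cold PBS and lysed 1–1.5 h on ice in buffer with 1% DTT. Lysate was spun at 10,000×g for 1 min at 4 °C; supernatant protein was measured by Bradford. Supernatant was mixed with 2× reaction buffer (1% DTT) plus caspase-3 chromogenic peptide substrate, held 4 h at 37 °C, and read at 405 nm.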

HepG2 [12] = test: Cell cycle arrest in human HepG2 assessed as accumulation at S phase after 48 hrs by propidium iodide-staining based flow cytometry; format: functional; procedure, shortened: as §1
[13] = target: T1, Epidermal growth factor receptor; conditions: HEK293, at 10 pM
HepG2 [14] = test: Antiproliferative activity against human HepG2 cells at 10 uM after 72 hrs by MTT assay realtive to control; format: functional; procedure, shortened: as §3
A549 [15] = test: Antiproliferative activity against human A549 cells at 10 uM after 24 hrs by MTT assay relative to control; format: functional; procedure, shortened: as §3
HepG2 [16] = test: Induction of apoptosis in human HepG2 cells assessed as early apoptotic cells at 10 uM after 48 hrs by Annexin V-FITC/propidium iodide double staining-based flow cytometry (reference value: 8.7%); format: functional
A549 [17] = test: Antiproliferative activity against human A549 cells at 50 uM after 72 hrs by MTT assay relative to control; format: functional; procedure, shortened: as §3
HepG2 [18] = test: Induction of apoptosis in human HepG2 cells assessed as late apoptotic cells at 5 uM after 48 hrs by Annexin V-FITC/propidium iodide double staining-based flow cytometry (reference value: 4.3%); format: functional
[19] = target: T1, Epidermal growth factor receptor; conditions: HEK293, at 1 µM
HepG2 [20] = test: Induction of apoptosis in human HepG2 cells assessed as early apoptotic cells at 5 uM after 48 hrs by Annexin V-FITC/propidium iodide double staining-based flow cytometry (reference value: 8.7%); format: functional
HepG2 [21] = test: Induction of apoptosis in human HepG2 cells assessed as nuclear fragmentation at 2.5 to 20 uM after 48 hrs by Hoechst 33342/propidium iodide double staining based laser scanning confocal microscopy; format: functional, cell-based; procedure, shortened: as §4
HepG2 [22] = test: Cell cycle arrest in human HepG2 assessed as accumulation at G2/M phase at 5 uM after 48 hrs by propidium iodide-staining based flow cytometry (reference value: 9.13%); format: functional; procedure, shortened: as §1
HepG2 [23] = test: Cell cycle arrest in human HepG2 assessed as decrease in cell levels at G0/G1 phase after 48 hrs by propidium iodide-staining based flow cytometry; format: functional; procedure, shortened: as §1
HepG2 [24] = test: Induction of mitochondrial membrane potential loss in human HepG2 cells assessed as mitochondrial membrane potential levels at 5 uM after 48 hrs by rhodamine-123 dye based FACS analysis (reference value: 90.4%); format: functional
HepG2 [25] = test: Antiproliferative activity against human HepG2 cells after 24 hrs by MTT assay; format: functional, cell-based; conditions: HepG2, 24 h; procedure, shortened: as §2
[26] = target: T1, Epidermal growth factor receptor; format: cell-based, HEK293

COc1cc2c(Nc3ccc(C#N)cc3)ncnc2cc1OCCCN1CCC(c2ccccc2)CC1
Activity (HepG2 [1]): 25.1%
Activity (HepG2 [2]): 60.72%
IC50 (A549 [3]): 20.6 µM
Activity (HepG2 [4]): 102%
Activity (HepG2 [5]): Active
Activity (A549 [6]): 95.5%
inhibition [7]: 39.1%
Activity (HepG2 [8]): 39.65%
Activity (A549 [9]): 91.8%
Activity (HepG2 [10]): Dose-dependent effect
Activity (HepG2 [11]): 145%
Activity (HepG2 [12]): Dose-dependent effect
inhibition [13]: 17.9%
Activity (HepG2 [14]): 63.6%
Activity (A549 [15]): 24.7%
Activity (HepG2 [16]): 98.6%
Activity (A549 [17]): 86.6%
Activity (HepG2 [18]): 2%
inhibition [19]: 94.3%
Activity (HepG2 [20]): 80.7%
Activity (HepG2 [21]): Active
Activity (HepG2 [22]): 9.37%
Activity (HepG2 [23]): Dose-dependent effect
Activity (HepG2 [24]): 87%
IC50 (HepG2 [25]): 13 µM
IC50 [26]: 0.00362 µM
